Calls of active or inactive are those of the source. The calls are words filed in the database; no cut-off is given here.
Columns and labels:
[1] = target: T1, Phospholipase A and acyltransferase 5 (Homo sapiens) (UniProt Q96KN8); assay: Inhibition of full-length C-terminal FLAG-tagged human PLAAT5 expressed in human U2OS cells assessed as reduction in absolute N-linoleoylethanolamine level at 10 uM incubated for 4 hrs by LC-MS/MS analysis; type: cell-based
T1 sequence (whole entry): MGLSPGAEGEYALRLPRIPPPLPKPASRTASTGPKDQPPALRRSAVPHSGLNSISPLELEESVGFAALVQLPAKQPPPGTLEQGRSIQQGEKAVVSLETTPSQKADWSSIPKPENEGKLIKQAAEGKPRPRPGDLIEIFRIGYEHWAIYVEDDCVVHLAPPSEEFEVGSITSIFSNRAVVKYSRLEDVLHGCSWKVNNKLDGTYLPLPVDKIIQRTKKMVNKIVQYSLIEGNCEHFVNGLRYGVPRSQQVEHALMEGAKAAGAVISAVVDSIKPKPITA
How it was run: (§1)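 U2OS cells transfected with PLAAT2, PLAAT5 or empty vector (PEI, 1:5 plasmid/PEI). At 24 h, switched to serum-free medium with 10 μM compound (0.1% DMSO) or DMSO for 4 h at 37 °C. Pellets extracted with MTBE against deuterated internal standards. NAEs, 2-AG and free fatty acids quantified by LC–MS/MS, normalized to live cell count. Four biological replicates; one-way ANOVA.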

[2] = target: T2, Phospholipase A and acyltransferase 5 (Homo sapiens, UniProt Q96KN8); assay: Inhibition of full-length C-terminal FLAG-tagged human PLAAT5 expressed in HEK293T cell lysate preincubated for 30 mins followed by MB064 addition and measured after 20 mins by SDS-PAGE based ABPP analysis; type: cell-free, HEK-293T
T2 sequence (Q96KN8 whole entry): T1 sequence (whole entry)
How it was run: (§2)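 Dose–response competitive ABPP on cytosol only, from HEK293T overexpressing FLAG-tagged PLAAT. Inhibitor 30 min rt, then MB064 20 min rt. PLAAT2 0.25 μg/μL with 250 nM probe; PLAAT3 0.5 μg/μL with 250 nM; PLAAT4 and PLAAT5 1 μg/μL with 500 nM. Fluorescence normalized to Coomassie. IC50 from curves, reported as pIC50 ± SEM, n = 3.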

[3] = target: T1, Phospholipase A and acyltransferase 5 (Homo sapiens); assay: Inhibition of full-length C-terminal FLAG-tagged human PLAAT5 expressed in human U2OS cells assessed as reduction in absolute N-palmitoleoylethanolamine level at 10 uM incubated for 4 hrs by LC-MS/MS analysis; type: cell-based; how it was run: as §1
[4] = target: T3, Phospholipase A and acyltransferase 2 (Homo sapiens) (UniProt Q9NWW9); assay: Inhibition of full-length C-terminal FLAG-tagged human PLAAT2 expressed in human U2OS cells assessed as reduction in absolute N-oleoylethanolamine level at 10 uM incubated for 4 hrs by LC-MS/MS analysis; type: cell-based; how it was run: as §1
T3 sequence (whole entry): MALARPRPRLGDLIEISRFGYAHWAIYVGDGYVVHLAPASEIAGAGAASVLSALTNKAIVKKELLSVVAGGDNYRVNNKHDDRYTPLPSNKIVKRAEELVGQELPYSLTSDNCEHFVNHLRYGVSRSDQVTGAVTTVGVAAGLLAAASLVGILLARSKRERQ

[5] = target: T1, Phospholipase A and acyltransferase 5 (Homo sapiens); assay: Inhibition of full-length C-terminal FLAG-tagged human PLAAT5 expressed in human U2OS cells assessed as reduction in 2-AG level at 10 uM incubated for 4 hrs by LC-MS/MS analysis; type: cell-based; how it was run: as §1
U2OS [6] = assay: Inhibition of serine hydrolase in human U2OS cytosolic fraction at 10 uM preincubated for 30 mins followed by FP-TAMRA addition and measured after 15 mins by SDS-PAGE based competitive ABPP analysis
How it was run: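 U2OS cytosol or membrane lysate at 2.5 μg/μL, pretreated with inhibitor or DMSO vehicle for 30 min at rt. Probe then added for 15 min at rt: MB064 at 2 μM or FP-TAMRA at 500 nM. Samples denatured in Laemmli buffer and resolved by SDS-PAGE. In-gel fluorescence scanned at Cy3/Cy5 settings and normalized to Coomassie staining.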

[7] = target: T4, Phospholipase A and acyltransferase 4 (Homo sapiens, UniProt Q9UL19); assay: Inhibition of full-length C-terminal FLAG-tagged human PLAAT4 expressed in HEK293T cell lysate preincubated for 30 mins followed by MB064 addition and measured after 20 mins by SDS-PAGE based ABPP analysis; type: cell-free, HEK-293T; how it was run: as §2
T4 sequence (Q9UL19 whole entry): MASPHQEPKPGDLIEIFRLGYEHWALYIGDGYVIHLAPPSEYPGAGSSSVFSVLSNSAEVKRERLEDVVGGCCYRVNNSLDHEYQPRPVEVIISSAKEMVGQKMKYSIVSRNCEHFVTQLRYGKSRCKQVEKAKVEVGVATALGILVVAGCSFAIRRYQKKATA

U2OS [8] = assay: Inhibition of serine hydrolase in human U2OS cell membrane fraction at 10 uM preincubated for 30 mins followed by FP-TAMRA addition and measured after 15 mins by SDS-PAGE based competitive ABPP analysis
How it was run: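 U2OS membrane lysate (2.5 μg/μL) preincubated with inhibitor for 30 min at rt. FP-TAMRA 500 nM added for 15 min at rt. SDS-PAGE with in-gel fluorescence normalized to Coomassie.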

U2OS [9] = assay: Downregulation of N-arachidonoylethanolamine level in human U2OS cells at 10 uM after 4 hrs by LC-MS/MS analysis; type: functional, cell-based; how it was run: as §1
U2OS [10] = assay: Downregulation of N-palmitoleoylethanolamine level in human U2OS cells at 10 uM after 4 hrs by LC-MS/MS analysis; type: functional, cell-based; how it was run: as §1
[11] = target: T3, Phospholipase A and acyltransferase 2 (Homo sapiens); assay: Inhibition of full-length C-terminal FLAG-tagged human PLAAT2 expressed in human U2OS cells assessed as reduction in absolute N-docosahexaenoylethanolamine level at 10 uM incubated for 4 hrs by LC-MS/MS analysis; type: cell-based; how it was run: as §1
[12] = target: T1, Phospholipase A and acyltransferase 5 (Homo sapiens); assay: Inhibition of full-length C-terminal FLAG-tagged human PLAAT5 expressed in human U2OS cells assessed as reduction in absolute N-stearoylethanolamine level at 10 uM incubated for 4 hrs by LC-MS/MS analysis; type: cell-based; how it was run: as §1
[13] = target: N-acyl-phosphatidylethanolamine-hydrolyzing phospholipase D (Homo sapiens) (UniProt Q6IQ20); assay: Inhibition of full length human NAPE-PLD expressed in HEK293T cells assessed as enzyme remaining activity at 10 uM using PED6 as substrate preincubated for 30 mins followed by substrate addition and measured for 1 hr at 2 mins relative to control; type: cell-based; conditions: HEK-293T
[14] = target: T1, Phospholipase A and acyltransferase 5 (Homo sapiens); assay: Inhibition of full-length C-terminal FLAG-tagged human PLAAT5 expressed in human U2OS cells assessed as reduction in anandamide level at 10 uM incubated for 4 hrs by LC-MS/MS analysis relative to control; type: cell-based; how it was run: as §1
[15] = target: T3, Phospholipase A and acyltransferase 2 (Homo sapiens); assay: Inhibition of full-length C-terminal FLAG-tagged human PLAAT2 expressed in human U2OS cells assessed as reduction in absolute N-palmitoylethanolamine level at 10 uM incubated for 4 hrs by LC-MS/MS analysis; type: cell-based; how it was run: as §1
U2OS [16] = assay: Downregulation of N-palmitoylethanolamine level in human U2OS cells at 10 uM after 4 hrs by LC-MS/MS analysis; type: functional, cell-based; how it was run: as §1
[17] = target: Cytosolic phospholipase A2 gamma (Homo sapiens) (UniProt Q9UP65); assay: Inhibition of human PLA2G4C expressed in HEK293T cell lysates at 10 uM preincubated for 30 mins followed by FP-TAMRA addition and measured after 20 mins by SDS-PAGE based competitive ABPP analysis; type: cell-free; conditions: HEK-293T
How it was run: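 hPLA2G4B, C or D-overexpressing membrane lysate (1 μg/μL) preincubated with inhibitor for 30 min at rt. FP-TAMRA 500 nM added for 20 min at rt. In-gel fluorescence after SDS-PAGE, normalized to Coomassie.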

Cytosolic phospholipase A2 gamma (Homo sapiens), sequence (Q9UP65 whole entry): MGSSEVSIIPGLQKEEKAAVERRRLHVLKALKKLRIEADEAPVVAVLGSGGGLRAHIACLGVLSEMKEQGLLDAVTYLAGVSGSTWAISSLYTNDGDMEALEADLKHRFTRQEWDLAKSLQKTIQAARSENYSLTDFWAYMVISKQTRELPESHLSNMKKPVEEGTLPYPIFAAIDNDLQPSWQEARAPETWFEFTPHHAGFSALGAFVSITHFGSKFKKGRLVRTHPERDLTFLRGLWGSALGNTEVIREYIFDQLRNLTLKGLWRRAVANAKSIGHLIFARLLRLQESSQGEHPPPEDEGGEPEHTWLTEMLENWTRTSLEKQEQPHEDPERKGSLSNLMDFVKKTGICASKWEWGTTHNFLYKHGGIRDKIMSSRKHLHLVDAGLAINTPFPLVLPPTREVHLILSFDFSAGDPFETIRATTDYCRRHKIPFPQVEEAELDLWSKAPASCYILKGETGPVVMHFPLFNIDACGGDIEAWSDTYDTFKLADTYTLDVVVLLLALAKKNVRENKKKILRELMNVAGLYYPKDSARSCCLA
N-acyl-phosphatidylethanolamine-hydrolyzing phospholipase D (Homo sapiens), sequence (Q6IQ20 whole entry, looked up): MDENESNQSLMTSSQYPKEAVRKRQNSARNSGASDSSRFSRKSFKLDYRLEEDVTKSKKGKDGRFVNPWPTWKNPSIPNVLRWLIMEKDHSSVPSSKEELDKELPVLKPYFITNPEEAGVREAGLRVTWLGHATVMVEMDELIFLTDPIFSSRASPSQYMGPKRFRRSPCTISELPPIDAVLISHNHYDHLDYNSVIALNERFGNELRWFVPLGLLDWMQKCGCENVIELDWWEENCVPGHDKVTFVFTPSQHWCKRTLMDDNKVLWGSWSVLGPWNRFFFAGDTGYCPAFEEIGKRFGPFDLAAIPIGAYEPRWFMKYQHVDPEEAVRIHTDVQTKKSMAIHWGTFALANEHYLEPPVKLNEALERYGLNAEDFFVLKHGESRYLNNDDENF

- inhibition [1]: Active
- IC50 [2]: 39.8 nM
- inhibition [3]: Active
- inhibition [4]: Active
- inhibition [5]: inactive
- inhibition (U2OS [6]): inactive
- IC50 [7]: 50.1 nM
- inhibition [11]: Active
- inhibition [12]: Active
- Activity [13]: 92%
- fold change (FC) [14]: 2
- inhibition [15]: Active
- inhibition [17]: inactive
Compound: O=C(CCCc1ccccc1)C(=O)NCCc1ccc(Oc2ccccc2)cc1
- inhibition (U2OS [8]): inactive
- inhibition (U2OS [9]): inactive
- inhibition (U2OS [10]): inactive
- inhibition (U2OS [16]): inactive

Source: ChEMBL document CHEMBL4622983, “Structure-Activity Relationship Studies of α-Ketoamides as Inhibitors of the Phospholipase A and Acyltransferase Enzyme Family” (J Med Chem, 2020)
